Activity calls are given as the source filed them. The rule behind the calls is not given here.
Tests used:
Plasmodium falciparum [1] = assay: Resistance index, ratio of IC90 for CQ, MFQ-resistant Plasmodium falciparum TM91C235 clone Southeast asian isolate to IC90 for CQ, MFQ-susceptible Plasmodium falciparum D6 clone Sierra 1/UNC isolate; format: functional
How it was run: (§1)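 SYBR Green I fluorescence (MSF) microtiter drug-sensitivity assay: malarial DNA content is the measure of in vitro parasite proliferation. Resistance index is the IC90 ratio of the resistant strain to D6.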

PBMC = assay: Cytotoxicity against human PBMC assessed as inhibition of cell survival after 72 hrs; format: cell-based
How it was run: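 PBMC from heparinized healthy-donor blood (Histopaque) in RPMI-1640 with 10% FCS and PHA stimulation, 200 000 cells/well, with compounds in DMSO, 72 h at 37 °C, 6% CO2.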

[2] = target: Botulinum neurotoxin type A (Clostridium botulinum) (UniProt P0DPI0); assay: Inhibition of Clostridium botulinum recombinant BoNT/A light chain using N-terminal acetylated, C-terminal aminated SNAP-25 (187-203) as substrate at 20 uM by reverse-phase HPLC analysis
Sequence of Botulinum neurotoxin type A (Clostridium botulinum) (P0DPI0 2-448 limits assumed): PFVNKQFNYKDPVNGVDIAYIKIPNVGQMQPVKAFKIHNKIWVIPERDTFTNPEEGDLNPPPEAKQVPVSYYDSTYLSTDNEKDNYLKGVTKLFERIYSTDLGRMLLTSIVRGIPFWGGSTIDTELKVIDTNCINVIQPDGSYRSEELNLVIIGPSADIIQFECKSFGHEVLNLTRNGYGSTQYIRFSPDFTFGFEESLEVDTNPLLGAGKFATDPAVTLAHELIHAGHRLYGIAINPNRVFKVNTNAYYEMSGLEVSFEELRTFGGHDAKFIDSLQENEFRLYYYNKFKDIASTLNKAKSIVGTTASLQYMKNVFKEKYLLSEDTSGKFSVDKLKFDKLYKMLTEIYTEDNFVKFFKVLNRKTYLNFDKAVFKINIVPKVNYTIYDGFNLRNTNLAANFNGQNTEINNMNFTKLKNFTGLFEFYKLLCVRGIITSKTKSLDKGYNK
How it was run: (§2)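 Recombinant BoNT/A LC with SNAP-25 187–203 peptide substrate in 40 mM HEPES–0.05% Tween, pH 7.3, with 0.5 mg/mL BSA and 50 μM excess Zn, at 37 °C. Quenched with TFA; reverse-phase HPLC product/substrate peak areas give percent inhibition, run in duplicate.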

HepG2 = assay: Cytotoxicity against human HepG2 cells assessed as cell viability after 48 hrs by MTT assay; format: cell-based; conditions: HepG2, 48 h
Plasmodium falciparum [3] = assay: Antimalarial activity against CQ, MFQ-susceptible Plasmodium falciparum D6 clone Sierra 1/UNC isolate assessed as inhibition of parasite proliferation by MSF assay; format: functional, organism-based; how it was run: as §1
[4] = Half life in human liver microsomes; format: ADME; conditions: liver microsomes
Plasmodium falciparum [5] = assay: Resistance index, ratio of IC90 for CQ-resistant, MFQ-susceptible Plasmodium falciparum W2 clone Indochina 1 isolate to IC90 for CQ, MFQ-susceptible Plasmodium falciparum D6 clone Sierra 1/UNC isolate; format: functional; how it was run: as §1
[6] = Selectivity index, ratio of IC50 for human HepG2 cells to IC50 for CQ, MFQ-susceptible Plasmodium falciparum D6 clone Sierra 1/UNC isolate; format: toxicity, cell-based; conditions: read-out: Ratio IC50
Plasmodium falciparum [7] = assay: Antimalarial activity against CQ, MFQ-resistant Plasmodium falciparum TM91C235 clone Southeast asian isolate assessed as inhibition of parasite proliferation by MSF assay; format: functional, organism-based; how it was run: as §1
Plasmodium berghei = assay: Antimalarial activity against Plasmodium berghei infected in ICR mouse assessed as host survival at 40 to 160 mg/kg/day, po administered on day 3, 4 and 5 post-infection measured on day 13 after infection; format: functional, organism-based
[8] = target: Botulinum neurotoxin type A (Clostridium botulinum, UniProt P0DPI0); assay: Inhibition of Clostridium botulinum recombinant BoNT/A light chain using N-terminal acetylated, C-terminal aminated SNAP-25 (187-203) as substrate by reverse-phase HPLC analysis
Sequence of Botulinum neurotoxin type A (P0DPI0 2-448 limits assumed): as above
How it was run: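 Same HPLC LC cleavage assay (pH 7.3 HEPES/Tween, BSA, excess Zn, 37 °C). […] Ki comes from velocity versus substrate at several inhibitor levels, globally fit to a competitive model.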

[9] = Selectivity index, ratio of IC50 for human HepG2 cells to IC50 for CQ-resistant, MFQ-susceptible Plasmodium falciparum W2 clone Indochina 1 isolate; format: toxicity, cell-based; conditions: read-out: Ratio IC50
[10] = Half life in mouse liver microsomes; format: ADME; conditions: liver microsomes
Mus musculus = assay: Toxicity in ICR mouse infected with Plasmodium berghei assessed as tissue damage at 40 to 160 mg/kg/day, po administered on day 3, 4 and 5 post-infection; format: organism-based; design: route oral; conditions: in vivo
[11] = Selectivity index, ratio of IC50 for human HepG2 cells to IC50 for CQ, MFQ-resistant Plasmodium falciparum TM91C235 clone Southeast asian isolate; format: toxicity, cell-based; conditions: read-out: Ratio IC50
Plasmodium falciparum [12] = assay: Antimalarial activity against CQ-resistant, MFQ-susceptible Plasmodium falciparum W2 clone Indochina 1 isolate assessed as inhibition of parasite proliferation by MSF assay; format: functional, organism-based; how it was run: as §1
Plasmodium falciparum [13] = assay: Resistance index, ratio of IC50 for CQ, MFQ-resistant Plasmodium falciparum TM91C235 clone Southeast asian isolate to IC50 for CQ, MFQ-susceptible Plasmodium falciparum D6 clone Sierra 1/UNC isolate; format: functional
Plasmodium falciparum [14] = assay: Resistance index, ratio of IC50 for CQ-resistant, MFQ-susceptible Plasmodium falciparum W2 clone Indochina 1 isolate to IC50 for CQ, MFQ-susceptible Plasmodium falciparum D6 clone Sierra 1/UNC isolate; format: functional
[15] = target: Botulinum neurotoxin type A (Clostridium botulinum) (UniProt P0DPI0); assay: Inhibition of Clostridium botulinum recombinant BoNT/A light chain using N-terminal acetylated, C-terminal aminated SNAP-25 (187-203) as substrate at 10 uM by reverse-phase HPLC analysis; how it was run: as §2
[16] = target: Botulinum neurotoxin type A (Clostridium botulinum) (UniProt P0DPI0); assay: Inhibition of Clostridium botulinum BoNT/A-mediated SNAP-25 cleavage in chicken embryo neurons assessed as intact SNAP-25 level at […] preincubated for 45 mins followed by co-incubation with BoNT/A for 3.5 hrs by western blot analysis in presence of 25 uL of 100 nM antibiotic bafilomycin; design: scale not given: the % may be the effect or the level left
[17] = target: Botulinum neurotoxin type A (Clostridium botulinum) (UniProt P0DPI0); assay: Inhibition of Clostridium botulinum BoNT/A-mediated SNAP-25 cleavage in chicken embryo neurons assessed as intact SNAP-25 level at […] preincubated for 45 mins followed by co-incubation with BoNT/A for 3.5 hrs by western blot analysis in presence of 5 uL of 100 nM antibiotic bafilomycin; design: scale not given: the % may be the effect or the level left
[18] = target: Botulinum neurotoxin type A (Clostridium botulinum) (UniProt P0DPI0); assay: Inhibition of Clostridium botulinum BoNT/A-mediated SNAP-25 cleavage in chicken embryo neurons assessed as intact SNAP-25 level at […] preincubated for 45 mins followed by co-incubation with BoNT/A for 3.5 hrs by western blot analysis; design: scale not given: the % may be the effect or the level left

Row | SMILES | Ratio (Plasmodium falciparum [1]) | IC50 (PBMC) [nM] | inhibition [2] [%] | IC50 (HepG2) [nM] | IC50 (Plasmodium falciparum [3]) [nM] | IC90 (Plasmodium falciparum [3]) [nM] | half-life [4] [h] | Ratio (Plasmodium falciparum [5]) | selectivity ratio [6] | IC50 (Plasmodium falciparum [7]) [nM] | IC90 (Plasmodium falciparum [7]) [nM] | IC50 [8] [nM] | selectivity ratio [9] | half-life [10] [h] | selectivity ratio [11] | IC50 (Plasmodium falciparum [12]) [nM] | IC90 (Plasmodium falciparum [12]) [nM] | Ki [8] [nM] | Activity [16] [%] | Activity [17] [%] | other results
1 | CC(=O)O[C@H]1C[C@H]2[C@@H]([C@H](OC(C)=O)C[C@@H]3C[C@H](N)CC[C@@]32C)[C@@H]2CC[C@H]([C@H](C)CCCN(C)CCNc3ccnc4cc(Cl)ccc34)[C@@]12C | 2.06 | 2590 | 89.5 | 14400 | 3.6 | 4.46 | 1 | 0.84 | 4000 | 6.18 | 9.2 | 1140 | 4990 | 1 | 2330 | 2.88 | 3.74 | – | – | – | Activity (Plasmodium berghei): inactive; Activity (Mus musculus): Non-toxic
2 | CC(=O)O[C@H]1C[C@H]2[C@@H]([C@H](OC(C)=O)C[C@@H]3C[C@H](N(C)C)CC[C@@]32C)[C@@H]2CC[C@H]([C@H](C)CCCNCCNc3ccnc4cc(Cl)ccc34)[C@@]12C | – | – | 93.5 | 14100 | 42.3 | – | 1 | – | 333 | 32.4 | – | 1020 | 714 | 1 | 435 | 19.7 | – | – | – | – | Ratio IC50 (Plasmodium falciparum [13]): 0.77; Ratio IC50 (Plasmodium falciparum [14]): 47
3 | CC(=O)O[C@H]1C[C@H]2[C@@H]([C@H](OC(C)=O)C[C@@H]3CC(NCCNc4ccnc5cc(Cl)ccc45)CC[C@@]32C)[C@@H]2CC[C@H]([C@H](C)CCCNCCNc3ccnc4cc(Cl)ccc34)[C@@]12C (some centres undefined) | – | 302 | 96.5 | 3770 | 120 | – | – | – | 32 | 124 | – | – | 38 | – | 30 | 98.2 | – | 341 | – | – | inhibition [15]: Active
4 | CC(=O)O[C@H]1C[C@H]2[C@@H]([C@H](OC(C)=O)C[C@@H]3C[C@H](N(C)C)CC[C@@]32C)[C@@H]2CC[C@H]([C@H](C)CCCN(C)CCCNc3ccnc4cc(Cl)ccc34)[C@@]12C | – | – | 86.9 | 5280 | 152 | – | 1 | – | 35 | 74.6 | – | 1290 | 93 | 1 | 71 | 57 | – | – | – | – | –
5 | CC(=O)O[C@H]1C[C@H]2[C@@H]([C@H](OC(C)=O)C[C@@H]3CC(NCCCNc4ccnc5cc(Cl)ccc45)CC[C@@]32C)[C@@H]2CC[C@H]([C@H](C)CCCNCCCNc3ccnc4cc(Cl)ccc34)[C@@]12C (mixture of isomers) | – | – | 97.2 | 4680 | 143 | – | – | – | 32 | 195 | – | – | 43 | – | 24 | 108 | – | 171 | – | – | inhibition [15]: Active
6 | CC(=O)O[C@H]1C[C@H]2[C@@H]([C@H](OC(C)=O)C[C@@H]3C[C@H](N)CC[C@@]32C)[C@@H]2CC[C@H]([C@H](C)CCCN(CCC[C@@H](C)[C@H]3CC[C@H]4[C@@H]5[C@H](OC(C)=O)C[C@@H]6C[C@H](N)CC[C@]6(C)[C@H]5C[C@H](OC(C)=O)[C@]34C)CCNc3ccnc4cc(Cl)ccc34)[C@@]12C | 1.54 | – | 82.2 | 1650 | – | 114 | – | 0.92 | 19 | 85.9 | 175 | 3050 | 21 | – | 19 | 78 | 105 | – | 93 | 96 | Activity [18]: 89%
7 | CC(=O)N[C@@H]1CC[C@@]2(C)[C@@H](C1)C[C@@H](OC(C)=O)[C@@H]1[C@@H]2C[C@H](OC(C)=O)[C@]2(C)[C@@H]([C@H](C)CCCNCCNc3ccnc4cc(Cl)ccc34)CC[C@@H]12 | 1.09 | – | 74 | 1920 | 16.6 | 31.8 | – | 1.96 | 116 | 15.2 | 34.6 | 2460 | 126 | – | 126 | – | 62.2 | – | 36 | 28 | Activity [18]: 16%
8 | CC(=O)O[C@H]1C[C@H]2[C@@H]([C@H](OC(C)=O)C[C@@H]3C[C@H](N)CC[C@@]32C)[C@@H]2CC[C@H]([C@H](C)CCCNCCNc3ccnc4cc(Cl)ccc34)[C@@]12C | 1.25 | 7880 | 89.3 | 5610 | – | 176 | – | 1.33 | 39 | 147 | 220 | 810 | 35 | – | 38 | 161 | 235 | 3220 | 81 | 88 | Activity [18]: 77%
